Experimental data as given in ChEMBL document CHEMBL5678802, “Small-molecule p21-activated kinase inhibitor PF-3758309 is a potent inhibitor of oncogenic signaling and tumor growth” (Proc Natl Acad Sci U S A, 2010).
Activity calls are given as the source filed them. The rule behind the calls is not given here.

Assays:
[1] = tested on: HCT-116; experiment: Antiproliferative activity against human HCT-116 cells assessed as inhibition of cell proliferation incubated for 3 days by CellTiter-Glo Luminescent Cell Viability Assay; assay type: functional, cell-based; settings: HCT-116, 72 h
Summary of the method: (§1)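 Cancer cell lines seeded in 384-well plates on day 1; compound added on day 2 and left for 3 days. On day 5 all medium was aspirated, and viable cells were quantified by CellTiter-Glo luminescence, which measures cellular ATP. Dose-dependent effects on proliferation were determined.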

[2] = tested on: LS174T; experiment: Antiproliferative activity against human LS174T cells assessed as inhibition of cell proliferation incubated for 3 days by CellTiter-Glo Luminescent Cell Viability Assay; assay type: functional, cell-based; settings: 72 h; summary of the method: as §1
[3] = Antiproliferative activity against human PaTu 8902 cells assessed as inhibition of cell proliferation incubated for 3 days by CellTiter-Glo Luminescent Cell Viability Assay; assay type: functional, cell-based; settings: PaTu 8902, 72 h
Summary of the method: (§2)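 Cells of each line were plated in 384-well plates on day 1 and exposed to compound from day 2 for 3 days. On day 5 all medium was aspirated. Viable cell number was read by CellTiter-Glo luminescence, which quantifies cellular ATP.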

[4] = tested on: PaTu 8988t; experiment: Antiproliferative activity against human PaTu 8988t cells assessed as inhibition of cell proliferation incubated for 3 days by CellTiter-Glo Luminescent cell viability assay; assay type: functional, cell-based; settings: 72 h; summary of the method: as §2
[5] = tested on: Panc 04.03; experiment: Antiproliferative activity against human Panc 04.03 cells assessed as inhibition of cell proliferation incubated for 3 days by CellTiter-Glo Luminescent Cell Viability Assay; assay type: functional, cell-based; settings: Panc 04.03, 72 h; summary of the method: as §2
[6] = tested on: CAPAN-1; experiment: Antiproliferative activity against human CAPAN-1 cells assessed as inhibition of cell proliferation incubated for 3 days by CellTiter-Glo Luminescent Cell Viability Assay; assay type: functional, cell-based; settings: CAPAN-1, 72 h; summary of the method: as §1
[7] = tested on: ASPC1; experiment: Antiproliferative activity against human ASPC1 cells assessed as inhibition of cell proliferation incubated for 3 days by CellTiter-Glo Luminescent Cell Viability Assay; assay type: functional, cell-based; settings: ASPC1, 72 h; summary of the method: as §1
[8] = tested on: NCI-H1355; experiment: Inhibition of anchorage independent cell growth in human NCI-H1355 cells incubated for 6 days by Alamar blue reagent based fluorescence plate reader analysis; assay type: functional; settings: NCI-H1355, 144 h
[9] = tested on: NCI-H1838; experiment: Inhibition of anchorage independent cell growth in human NCI-H1838 cells incubated for 6 days by Alamar blue reagent based fluorescence plate reader analysis; assay type: functional; settings: NCI-H1838, 144 h
[10] = tested on: HCC1395; experiment: Antiproliferative activity against human HCC1395 cells assessed as inhibition of cell proliferation incubated for 3 days by CellTiter-Glo Luminescent Cell Viability Assay; assay type: functional, cell-based; settings: HCC1395, 72 h; summary of the method: as §1
[11] = tested on: MDA-MB-361; experiment: Antiproliferative activity against human MDA-MB-361 cells assessed as inhibition of cell proliferation incubated for 3 days by CellTiter-Glo Luminescent Cell Viability Assay; assay type: functional, cell-based; settings: MDA-MB-361, 72 h; summary of the method: as §1
[12] = target: Ribosomal protein S6 kinase alpha-3 (Homo sapiens, UniProt P51812); experiment: Inhibition of human RSK2 in presence of ATP relative to control; settings: concentration not given here
Ribosomal protein S6 kinase alpha-3, sequence (P51812 whole entry): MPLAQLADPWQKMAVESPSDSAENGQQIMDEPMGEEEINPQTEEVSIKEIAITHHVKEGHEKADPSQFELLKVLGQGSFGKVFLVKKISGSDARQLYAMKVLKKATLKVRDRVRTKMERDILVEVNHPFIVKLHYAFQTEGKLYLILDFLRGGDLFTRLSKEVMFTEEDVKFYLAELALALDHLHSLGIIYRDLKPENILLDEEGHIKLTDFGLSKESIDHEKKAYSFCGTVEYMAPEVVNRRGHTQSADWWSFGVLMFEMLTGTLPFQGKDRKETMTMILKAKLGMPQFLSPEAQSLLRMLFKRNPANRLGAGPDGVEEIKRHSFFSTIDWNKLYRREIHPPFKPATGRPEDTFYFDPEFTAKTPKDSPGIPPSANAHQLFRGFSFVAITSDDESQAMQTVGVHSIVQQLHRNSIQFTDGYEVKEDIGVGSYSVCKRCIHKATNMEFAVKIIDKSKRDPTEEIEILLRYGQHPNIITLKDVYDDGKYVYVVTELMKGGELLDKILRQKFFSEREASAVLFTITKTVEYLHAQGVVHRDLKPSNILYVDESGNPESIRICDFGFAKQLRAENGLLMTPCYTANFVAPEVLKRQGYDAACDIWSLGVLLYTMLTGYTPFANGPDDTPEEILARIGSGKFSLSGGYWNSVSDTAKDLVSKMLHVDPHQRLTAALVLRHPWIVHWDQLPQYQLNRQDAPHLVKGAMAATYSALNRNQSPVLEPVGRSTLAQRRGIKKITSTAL

[13] = target: Tyrosine-protein kinase Yes (Homo sapiens, UniProt P07947); experiment: Inhibition of human YES1 in presence of ATP relative to control; settings: concentration not given here
Tyrosine-protein kinase Yes, sequence (P07947 2-543 limits assumed): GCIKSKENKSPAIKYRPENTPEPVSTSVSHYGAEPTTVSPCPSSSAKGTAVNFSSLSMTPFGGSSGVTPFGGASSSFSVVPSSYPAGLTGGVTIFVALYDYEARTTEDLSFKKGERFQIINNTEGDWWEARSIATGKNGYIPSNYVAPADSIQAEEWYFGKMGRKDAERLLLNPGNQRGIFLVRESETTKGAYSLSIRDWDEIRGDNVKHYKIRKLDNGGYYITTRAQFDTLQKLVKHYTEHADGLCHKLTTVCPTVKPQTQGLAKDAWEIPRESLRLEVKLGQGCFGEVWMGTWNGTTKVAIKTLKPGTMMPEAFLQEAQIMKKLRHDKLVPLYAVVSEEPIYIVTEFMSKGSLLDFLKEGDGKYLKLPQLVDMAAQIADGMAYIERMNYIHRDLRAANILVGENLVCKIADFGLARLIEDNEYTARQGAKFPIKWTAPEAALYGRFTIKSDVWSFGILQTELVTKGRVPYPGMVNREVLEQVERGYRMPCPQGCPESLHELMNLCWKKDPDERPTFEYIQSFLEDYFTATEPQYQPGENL

[14] = target: AMP-activated protein kinase (AMPK) alpha-1/beta-1/gamma-1 (Homo sapiens, UniProt P54619+Q13131+Q9Y478); experiment: Inhibition of human AMPK alpha1/beta1/gamma1 assessed as inhibition constant in presence of ATP; assay type: protein-complex assay
AMP-activated protein kinase (AMPK) alpha-1/beta-1/gamma-1, sequence (P54619 whole entry): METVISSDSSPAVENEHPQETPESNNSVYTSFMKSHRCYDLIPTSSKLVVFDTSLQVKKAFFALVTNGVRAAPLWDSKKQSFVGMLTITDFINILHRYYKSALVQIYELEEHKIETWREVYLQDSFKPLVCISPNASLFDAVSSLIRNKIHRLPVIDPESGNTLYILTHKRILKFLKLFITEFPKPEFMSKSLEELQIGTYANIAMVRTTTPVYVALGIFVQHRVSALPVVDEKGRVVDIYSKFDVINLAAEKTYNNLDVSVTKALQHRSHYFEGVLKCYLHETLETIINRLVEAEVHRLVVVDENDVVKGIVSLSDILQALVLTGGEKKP
AMP-activated protein kinase (AMPK) alpha-1/beta-1/gamma-1, sequence (Q9Y478 whole entry): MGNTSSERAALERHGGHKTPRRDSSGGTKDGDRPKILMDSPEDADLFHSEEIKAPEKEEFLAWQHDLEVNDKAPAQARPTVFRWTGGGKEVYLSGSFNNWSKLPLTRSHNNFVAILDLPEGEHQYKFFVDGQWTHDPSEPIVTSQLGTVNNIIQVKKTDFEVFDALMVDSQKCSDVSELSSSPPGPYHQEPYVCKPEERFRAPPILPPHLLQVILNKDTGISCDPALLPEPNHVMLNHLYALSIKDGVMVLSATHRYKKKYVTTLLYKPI
AMP-activated protein kinase (AMPK) alpha-1/beta-1/gamma-1, sequence (Q13131 whole entry): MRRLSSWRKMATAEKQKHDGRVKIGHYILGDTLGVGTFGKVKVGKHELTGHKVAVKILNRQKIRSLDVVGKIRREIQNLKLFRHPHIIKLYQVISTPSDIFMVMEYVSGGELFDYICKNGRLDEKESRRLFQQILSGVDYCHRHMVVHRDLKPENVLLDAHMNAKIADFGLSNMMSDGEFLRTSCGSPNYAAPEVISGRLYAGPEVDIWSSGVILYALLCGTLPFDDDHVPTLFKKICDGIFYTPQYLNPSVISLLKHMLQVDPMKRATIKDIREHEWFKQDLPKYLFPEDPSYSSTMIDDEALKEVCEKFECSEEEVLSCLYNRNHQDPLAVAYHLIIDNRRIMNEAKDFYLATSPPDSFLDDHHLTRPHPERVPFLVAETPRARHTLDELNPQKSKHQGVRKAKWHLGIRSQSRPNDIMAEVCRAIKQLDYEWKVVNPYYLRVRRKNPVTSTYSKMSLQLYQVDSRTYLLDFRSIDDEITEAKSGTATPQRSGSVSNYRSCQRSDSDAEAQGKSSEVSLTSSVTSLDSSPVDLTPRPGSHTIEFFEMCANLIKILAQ

[15] = target: T1, Proto-oncogene tyrosine-protein kinase Src (Homo sapiens, UniProt P12931); experiment: Inhibition of human SRC assessed as inhibition constant in presence of ATP
T1 sequence (P12931 2-536 limits assumed): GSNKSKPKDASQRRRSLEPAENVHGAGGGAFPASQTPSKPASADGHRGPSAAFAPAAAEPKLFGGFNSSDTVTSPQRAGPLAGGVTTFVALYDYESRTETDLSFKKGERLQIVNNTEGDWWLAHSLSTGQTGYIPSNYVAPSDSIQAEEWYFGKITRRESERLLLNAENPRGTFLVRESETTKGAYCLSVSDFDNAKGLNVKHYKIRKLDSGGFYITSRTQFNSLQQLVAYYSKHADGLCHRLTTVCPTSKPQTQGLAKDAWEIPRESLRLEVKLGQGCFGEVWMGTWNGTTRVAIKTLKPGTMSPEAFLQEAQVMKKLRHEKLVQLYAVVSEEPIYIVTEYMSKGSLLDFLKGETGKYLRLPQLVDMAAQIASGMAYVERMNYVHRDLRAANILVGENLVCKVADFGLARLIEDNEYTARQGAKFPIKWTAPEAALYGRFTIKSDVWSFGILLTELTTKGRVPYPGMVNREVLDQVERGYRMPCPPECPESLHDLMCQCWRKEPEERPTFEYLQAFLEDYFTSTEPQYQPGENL

[16] = target: T1, Proto-oncogene tyrosine-protein kinase Src; experiment: Inhibition of human SRC in presence of ATP
[17] = target: T1, Proto-oncogene tyrosine-protein kinase Src; experiment: Inhibition of human SRC in presence of ATP by cellular assay
[18] = target: Protein kinase C gamma type (Homo sapiens, UniProt P05129); experiment: Inhibition of human PKCgamma in presence of ATP by cellular assay
[19] = Inhibition of YFP/YFP variant coding sequence fused PAK4/cofilin (unknown origin) expressed in HEK293 cells incubated for 8 to 24 hrs by fluorescence based analysis; assay type: cell-based, Homo sapiens
[20] = tested on: HCT-116; experiment: Downregulation of camptothecin-induced p21 waf1/cip1 level in human HCT-116 cells at 1 uM preincubated with compound for 15 mins followed by camptothecin stimulation and measured after 20 hrs by Western blot analysis; assay type: functional, cell-based; settings: time 20.25 hrs
[21] = Drug concentration in nude mouse plasma xenografted with human HCT-116 cells at 0.36 mg/kg administered via pump for 9 days by LC-MS/MS analysis; assay type: ADME, organism-based; settings: time 9 day
[22] = tested on: HCT-116; experiment: Antitumor activity against human HCT-116 cells xenografted in nude mouse assessed as reduction in Ki67 administered orally twice daily for 6 days by immunohistochemical analysis; assay type: functional; settings: dose 15-25 mg/kg, route po, time 6.0 day
[23] = tested on: HCT-116; experiment: Antitumor activity against human HCT-116 cells xenografted in nude mouse assessed as reduction in BAD phosphorylation at S136 residue at 15 to 150 mg/kg/day administered via pump for 18 hrs by Reverse-Phase protein array analysis; assay type: functional, organism-based; settings: dose 15-150 mg/kg/day
[24] = tested on: HCT-116; experiment: Antitumor activity against human HCT-116 cells xenografted in nude mouse assessed as reduction in total Myc level at 15 to 150 mg/kg/day administered via pump for 18 hrs by Reverse-Phase protein array analysis; assay type: functional, organism-based; settings: dose 15-150 mg/kg/day
[25] = tested on: HCT-116; experiment: Antitumor activity against human HCT-116 cells xenografted in nude mouse assessed as reduction in Elk phosphorylation at S383 residue at 15 to 150 mg/kg/day administered via pump for 18 hrs by Reverse-Phase protein array analysis; assay type: functional, organism-based; settings: dose 15-150 mg/kg/day

IC50 [1]: 2.4 nM
IC50 [5]: 347 nM
IC50 [7]: 1800 nM
IC50 [8]: 14.2 nM
IC50 [9]: 9.59 nM
IC50 [10]: 1.6 nM
IC50 [11]: 6.9 nM
inhibition [12]: 101%
inhibition [13]: 92%
Ki [14]: 5 nM
Ki [15]: 32 nM
IC50 [16]: 55 nM
IC50 [17]: 2210 nM
IC50 [18]: 4740 nM
IC50 [19]: 10.4 nM
concentration at 216 h [21]: 1.7 ng/mL
Compound: Cc1nc(Nc2n[nH]c3c2CN(C(=O)N[C@H](CN(C)C)c2ccccc2)C3(C)C)c2sccc2n1 [PF-03758309]
IC50 [2]: 7.2 nM
IC50 [3]: 27 nM
IC50 [4]: 73 nM
IC50 [6]: 1100 nM
Activity [20]: Active
Activity [22]: Dose-Dependent Effect
Activity [23]: Active
Activity [24]: Active
Activity [25]: Active
